Source: ChEMBL document CHEMBL4011607 (J Med Chem, 2017)

What was measured:
Mus musculus = assay: Drug metabolism in po dosed mouse assessed as racemization after 12 hrs; format: ADME, organism-based; settings: in vivo
Method in brief: (§1)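 A related atropisomeric analogue was dosed to preclinical species and checked in vivo for interconversion to the other atropisomer. Monkey iv, 1 h; rat iv, 1 h; dog po, 24 h; mouse po, 12 h.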

[1] = (§2) Clearance in dog at […], iv; format: ADME, organism-based, Canis lupus familiaris; settings: in vivo; further: dose 0.25 mg/kg
Canis familiaris [2] = assay: Unbound clearance in dog at […], iv; format: ADME, organism-based, Canis lupus familiaris; settings: in vivo; further: dose 0.25 mg/kg
[3] = (§3) Half life in dog at […], iv; format: ADME, organism-based, Canis lupus familiaris; settings: in vivo; further: dose 0.25 mg/kg
Rhesus monkey = assay: Drug metabolism in iv dosed monkey assessed as racemization after 1 hr; format: ADME, organism-based, Macaca mulatta; settings: in vivo; method in brief: as §1
[4] = Intrinsic clearance in rat liver microsomes at 1 uM after 40 mins by LC-MS/MS assay; format: ADME, microsome; settings: read-out: CLH
Rattus norvegicus [5] = assay: Unbound clearance in rat at 0.5 mg/kg, iv; format: ADME, organism-based; settings: in vivo
Method in brief: (§4)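 Rats received 0.5 mg/kg iv as a solution in DMSO. Clearance, half-life and Vdss are taken from the plasma profile. Unbound clearance is total clearance divided by plasma fraction unbound.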

[6] = Intrinsic clearance in human liver microsomes at 1 uM after 40 mins by LC-MS/MS assay; format: ADME, microsome; settings: read-out: CLH
[7] = (§5) Clearance in rat at 0.5 mg/kg, iv; format: ADME, organism-based; settings: in vivo; method in brief: as §4
Rattus norvegicus [8] = assay: Drug metabolism in iv dosed rat assessed as racemization after 1 hr; format: ADME, organism-based; settings: in vivo; method in brief: as §1
[9] = (§6) Volume of distribution at steady state in dog at […], iv; format: ADME, organism-based, Canis lupus familiaris; settings: in vivo, read-out: Vdss; further: dose 0.25 mg/kg
[10] = (§7) Half life in rat at 0.5 mg/kg, iv; format: ADME, organism-based; settings: in vivo; method in brief: as §4
[11] = (§8) Oral bioavailability in dog at 2 mg/kg; format: ADME, organism-based, Canis lupus familiaris; settings: in vivo
Method in brief: (§9)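 Single oral dose in solution in 1% Tween 80/2.0% HPMC, 97% water, pH 10 with KOH; rat 10 mg/kg, dog 2 mg/kg. Plasma profile gives AUC, tmax and %F.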

[12] = (§10) Volume of distribution at steady state in rat at 0.5 mg/kg, iv; format: ADME, organism-based; settings: in vivo, read-out: Vdss; method in brief: as §4
[13] = Intrinsic clearance in dog liver microsomes at 1 uM after 40 mins by LC-MS/MS assay; format: ADME, Canis lupus familiaris, microsome; settings: read-out: CLH
Canis familiaris [14] = assay: Drug metabolism in po dosed dog assessed as racemization after 24 hrs; format: ADME, organism-based, Canis lupus familiaris; settings: in vivo; method in brief: as §1
[15] = Oral bioavailability in rat at 10 mg/kg; format: ADME, organism-based; settings: in vivo; method in brief: as §9
[16] = Chemical stability of compound in 1N NaOH assessed as amide bond hydrolysis at room temperature; format: physicochemical
Canis familiaris [17] = assay: as §8; format: ADME, organism-based, Canis lupus familiaris; settings: in vivo; method in brief: as §9
Plasma = assay: Plasma concentration in po dosed capsaicin-induced nociception pain C57BL/6 mouse model administered 4 hrs prior to capsaicin challenge; format: ADME, organism-based; settings: in vivo
[18] = AUC in dog at 2 mg/kg, po; format: ADME, organism-based, Canis lupus familiaris; settings: in vivo; method in brief: as §9
Canis familiaris [19] = assay: as §2; format: ADME, organism-based, Canis lupus familiaris; settings: in vivo
[20] = Tmax in dog at 2 mg/kg, po; format: ADME, organism-based, Canis lupus familiaris; settings: in vivo; method in brief: as §9
Canis familiaris [21] = assay: as §3; format: ADME, organism-based, Canis lupus familiaris; settings: in vivo
Rattus norvegicus [22] = assay: as §5; format: ADME, organism-based; settings: in vivo; method in brief: as §4
[23] = Chemical stability of compound in toluene assessed as racemization at above 100 degC; format: physicochemical
Method in brief: (§11)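 Racemization kinetics of the atropisomer were examined in neutral media (toluene, water) and basic media (NaOH) with heating above 100 °C.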

Canis familiaris [24] = assay: as §6; format: ADME, organism-based, Canis lupus familiaris; settings: in vivo
[25] = Chemical stability of compound assessed as racemization in presence of HCL at 37 degC after 24 hrs; format: physicochemical; settings: buffer
Method in brief: (§12)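 Racemization of the atropisomer was followed in 10% HCl under two conditions: 37 °C for 24 h and 100 °C for 1 h.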

Rattus norvegicus [26] = assay: as §7; format: ADME, organism-based; settings: in vivo; method in brief: as §4
[27] = Chemical stability of compound assessed as racemization in presence of HCL at 100 degC after 1 hr; format: physicochemical; settings: buffer; method in brief: as §12
Rattus norvegicus [28] = assay: as §10; format: ADME, organism-based; settings: in vivo; method in brief: as §4
[29] = Tmax in rat at 10 mg/kg, po; format: ADME, organism-based; settings: in vivo; method in brief: as §9
[30] = AUC in rat at 10 mg/kg, po; format: ADME, organism-based; settings: in vivo; method in brief: as §9
[31] = Chemical stability of compound in water assessed as racemization at above 100 degC; format: physicochemical; settings: buffer; method in brief: as §11
[32] = Chemical stability of compound in NaOH assessed as racemization at above 100 degC; format: physicochemical; method in brief: as §11

Row | SMILES | clearance [1] | CL free (Canis familiaris [2]) | half-life [3] | microsomal CLint at 1 µM [4] | CL free (Rattus norvegicus [5]) | microsomal CLint at 1 µM [6] | clearance [7] | Vd [9] | half-life [10] | bioavailability [11] | Vd [12] | microsomal CLint at 1 µM [13] | bioavailability [15] | other results
1 | COc1cc(C(F)(F)F)ccc1N1C(=O)COc2cc(S(=O)(=O)Nc3nccs3)ccc21 | – | – | – | – | – | – | – | – | – | – | – | – | – | Stability [16]: Unstable
2 | COc1cc(C(F)(F)F)ccc1N1CCOc2cc(S(=O)(=O)Nc3nccs3)ccc21 | – | – | – | – | 667 mL/min/kg | – | 4 mL/min/kg | – | – | – | – | – | – | –
3 | COc1cc(-c2cccc(C(F)(F)F)c2)ccc1-n1c(=O)ccc2cc(S(=O)(=O)Nc3ncccn3)ccc21 | 0.167 mL/min/kg | 12.8 mL/min/kg | 34 h | 12 µL/min/mg | 883 mL/min/kg | 5 µL/min/mg | 7 mL/min/kg | 0.47 L/kg | 4.6 h | 79% | 2.5 L/kg | < 5 µL/min/mg | 83% | Drug uptake (Plasma): Dose-dependent effect
4 | COc1cc(-c2cccc(OC(F)F)c2)c(F)cc1-n1c(=O)ccc2cc(S(=O)(=O)Nc3ccon3)ccc21 | 0.3 mL/min/kg | 43.3 mL/min/kg | 11 h | < 5 µL/min/mg | 3780 mL/min/kg | < 5 µL/min/mg | 15.2 mL/min/kg | 0.22 L/kg | 1.8 h | 54% | 2.2 L/kg | < 5 µL/min/mg | 30% | –
5 | COc1cc(-c2cccc(F)c2)c(F)cc1-n1c(=O)ccc2cc(S(=O)(=O)Nc3ccon3)ccc21 (atropisomer P) | – | 33 mL/min/kg | – | – | 917 mL/min/kg | – | – | – | – | 62% | – | – | 66% | AUC [18]: 600 µM·h; CL (Canis familiaris [19]): 0.075 mL/min/kg; Tmax [20]: 4 h; t1/2 (Canis familiaris [21]): 4 h; CL (Rattus norvegicus [22]): 3.17 mL/min/kg; Stability [23]: Unstable; Vdss (Canis familiaris [24]): 0.14 L/kg; Stability [25]: Stable; t1/2 (Rattus norvegicus [26]): 2.6 h; Stability [27]: Stable; Vdss (Rattus norvegicus [28]): 1.8 L/kg; Tmax [29]: 2.7 h; AUC [30]: 65 µM·h; Stability [31]: Unstable; Stability [32]: Unstable
6 | COc1cc(-c2cccc(F)c2)c(Cl)cc1-n1c(=O)ccc2cc(S(=O)(=O)Nc3ccon3)cnc21 | – | – | – | – | – | – | – | – | – | – | – | – | – | Stability: Unstable

The next lines start with results.

Row | clearance [1] | CL free (Canis familiaris [2]) | half-life [3] | microsomal CLint at 1 µM [4] | CL free (Rattus norvegicus [5]) | microsomal CLint at 1 µM [6] | clearance [7] | Vd [9] | half-life [10] | bioavailability [11] | Vd [12] | microsomal CLint at 1 µM [13] | bioavailability [15] | SMILES | other results
7 | 0.283 mL/min/kg | 56.7 mL/min/kg | 14 h | 16 µL/min/mg | 1680 mL/min/kg | 5 µL/min/mg | 10.2 mL/min/kg | 0.32 L/kg | 1.9 h | 116% | 1.5 L/kg | < 5 µL/min/mg | 67% | COc1cc(-c2ccc(F)c(C)c2)c(F)cc1-n1c(=O)ccc2cc(S(=O)(=O)Nc3ccon3)ccc21 | Drug metabolism (Mus musculus): Metabolite_Notdetected; Stability: Unstable; Drug metabolism (Rhesus monkey): Metabolite_Notdetected; Drug metabolism (Rattus norvegicus [8]): Metabolite_Notdetected; Drug metabolism (Canis familiaris [14]): Metabolite_Notdetected
8 | 0.583 mL/min/kg | 96.7 mL/min/kg | 12 h | 12 µL/min/mg | 1670 mL/min/kg | < 5 µL/min/mg | 8.33 mL/min/kg | 0.47 L/kg | 2.4 h | – | 1.3 L/kg | < 5 µL/min/mg | 55% | COc1cc(-c2cc(OC)c(-n3c(=O)ccc4cc(S(=O)(=O)Nc5ncccn5)ccc43)cc2F)ccc1Cl | F (Canis familiaris [17]): 157%
